# Measurements published in publication PMC6824728 (International journal of pharmaceutics, 2019).
# Assays:
# [1] = tested on: M-Wnt cells; test: In vitro cytotoxicity, MTT assay; format: cell-based, murine; conditions: 24 h of incubation
# Method in brief: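 M-Wnt cells were grown in RPMI 1640 plus 1% Glutamax and seeded at 1,000 cells/well. After overnight attachment at 37°C, 5% CO2, they were treated for 24 h with graded concentrations of free compound (DMSO stock diluted in medium) or SLN formulation (dispersed in medium). Drug-free SLN, DMSO and medium controls were included. Survival was read by MTT.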
# [2] = tested on: B16-F10 cells; test: In vitro cytotoxicity, MTT assay; format: cell-based, murine; conditions: 48 h of incubation
# Method in brief: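 B16-F10 cells were grown in DMEM and seeded at 4,000 cells/well. After overnight attachment at 37°C, 5% CO2, they were exposed for 48 h to graded concentrations of free compound (DMSO stock diluted in medium) or SLN formulation (dispersed in medium). Drug-free SLNs, DMSO and medium served as controls. Survival was read by MTT.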
# [3] = tested on: B16-F10 tumor; test: Antitumor activity in mice with pre-established B16-F10 tumors; format: in vivo; conditions: B16-F10 s.c. tumors, i.v. 50 mg/kg DHA-dFdC on days 7, 10, 13, 16
# [4] = tested on: B16-F10 tumors; test: Histology; format: in vivo, C57BL/6 mice; conditions: tumors collected day 17; i.v. 50 mg/kg DHA-dFdC x 4
# Method in brief: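 Female C57BL/6 mice (18–20 g, 6–8 weeks) received 5 × 10^5 B16-F10 cells s.c. in the right flank on day 0. They were randomized on day 7 and dosed i.v. every 3 days ×4 at 50 mg/kg. Free compound was given in Tween 80/ethanol/5% mannitol vehicle; SLNs were dispersed in 5% mannitol. Tumors were harvested day 17, formalin-fixed, embedded and H&E stained.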
# [5] = ref Naguib et al., 2016; cited from earlier work
# [6] = Tween 80-ethanol-water solution, room temperature; ref Naguib et al., 2016; cited from earlier work
# [7] = 20°C; ref Kim and Hsieh, 2001; Wu and Hopkins, 1999; cited from earlier work
Compound,IC50 [1] [nM],IC50 [2] [nM],Tumor growth delay [3] [days],Tumor histology (H&E) [4],Intrinsic solubility in water [5],Half-life of DHA-dFdC in solution [6],Critical micelle concentration [7]
"CC/C=C\C/C=C\C/C=C\C/C=C\C/C=C\C/C=C\CCC(=O)Nc1ccn([C@@H]2O[C@H](CO)[C@@H](O)C2(F)F)c(=O)n1 [DHA-dFdC, 4-(N)-docosahexaenoyl 2′, 2′-difluorodeoxycytidine]",2150,1810,4,vascular collapse and necrotic areas,~ 25 μg/mL,~ 14 h,
Tween 20,,,,,,,~ 1 % (w/v)
